Test results: ChEMBL document CHEMBL1153204, “Novel purine and pyrazolo[3,4-d]pyrimidine inhibitors of PI3 kinase-alpha: Hit to lead studies” (Bioorg Med Chem Lett, 2010)
pIC50: −log10 of the molar value. Activity calls are given as the source filed them. No cut-off for these calls is given here.

Key:
PC-3 = experiment: Antiproliferative activity against human PC3 cells; format: functional, cell-based
Outline: (§1)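 Growth densities of Caco-2 (colorectal), LoVo (colon) and PC3MM2 (prostate) adenocarcinoma cultures monitored after compound exposure to measure proliferation.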

MDA-MB-361 = experiment: Inhibition of PI3K in human MDA-MB-361 cells assessed as reduction of phosphorylated Akt (T308) level at 3 to 30 uM after 4 hrs by immunoblotting; format: cell-based
Outline: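 MDA-361 breast adenocarcinoma cells were treated in growth media for 4 h with the indicated doses, with a DMSO control. Lysates were immunoblotted for phospho-Akt T308, and for cleaved PARP as an apoptosis marker.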

Caco-2 = experiment: Antiproliferative activity against human Caco-2 cells; format: functional, cell-based; outline: as §1
[1] = target: Serine/threonine-protein kinase mTOR (Homo sapiens, UniProt P42345); experiment: Inhibition of human TOR in HEK293 cells by DELFIA; format: cell-based
Outline: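 DELFIA-format assay detecting phosphorylated His6-S6K substrate. IC50 values are the means of two experiments, SD ±10%.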

LoVo = experiment: Antiproliferative activity against human LoVo cells; format: functional, cell-based; outline: as §1
[2] = target: Phosphatidylinositol 4,5-bisphosphate 3-kinase catalytic subunit gamma isoform (Homo sapiens, UniProt P48736); experiment: Inhibition of GST-GRP1-fused PI3Kgamma by microtiter plate based fluorescence polarization assay
Outline: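 Fluorescence polarization assay monitoring PIP3 production by PI3K p110α or p110γ. IC50 values are the means of two experiments, SD ±10%.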

[3] = target: Phosphatidylinositol 4,5-bisphosphate 3-kinase catalytic subunit alpha isoform (Homo sapiens, UniProt P42336); experiment: Inhibition of GST-GRP1-fused PI3Kalpha by microtiter plate based fluorescence polarization assay
[4] = Selectivity ratio of IC50 for PI3Kgamma to IC50 for PI3Kalpha
[5] = Selectivity ratio of IC50 for human TOR to IC50 for PI3Kalpha

Sequence of Phosphatidylinositol 4,5-bisphosphate 3-kinase catalytic subunit alpha isoform (P42336 whole entry, the tested form may be a part, canonical isoform): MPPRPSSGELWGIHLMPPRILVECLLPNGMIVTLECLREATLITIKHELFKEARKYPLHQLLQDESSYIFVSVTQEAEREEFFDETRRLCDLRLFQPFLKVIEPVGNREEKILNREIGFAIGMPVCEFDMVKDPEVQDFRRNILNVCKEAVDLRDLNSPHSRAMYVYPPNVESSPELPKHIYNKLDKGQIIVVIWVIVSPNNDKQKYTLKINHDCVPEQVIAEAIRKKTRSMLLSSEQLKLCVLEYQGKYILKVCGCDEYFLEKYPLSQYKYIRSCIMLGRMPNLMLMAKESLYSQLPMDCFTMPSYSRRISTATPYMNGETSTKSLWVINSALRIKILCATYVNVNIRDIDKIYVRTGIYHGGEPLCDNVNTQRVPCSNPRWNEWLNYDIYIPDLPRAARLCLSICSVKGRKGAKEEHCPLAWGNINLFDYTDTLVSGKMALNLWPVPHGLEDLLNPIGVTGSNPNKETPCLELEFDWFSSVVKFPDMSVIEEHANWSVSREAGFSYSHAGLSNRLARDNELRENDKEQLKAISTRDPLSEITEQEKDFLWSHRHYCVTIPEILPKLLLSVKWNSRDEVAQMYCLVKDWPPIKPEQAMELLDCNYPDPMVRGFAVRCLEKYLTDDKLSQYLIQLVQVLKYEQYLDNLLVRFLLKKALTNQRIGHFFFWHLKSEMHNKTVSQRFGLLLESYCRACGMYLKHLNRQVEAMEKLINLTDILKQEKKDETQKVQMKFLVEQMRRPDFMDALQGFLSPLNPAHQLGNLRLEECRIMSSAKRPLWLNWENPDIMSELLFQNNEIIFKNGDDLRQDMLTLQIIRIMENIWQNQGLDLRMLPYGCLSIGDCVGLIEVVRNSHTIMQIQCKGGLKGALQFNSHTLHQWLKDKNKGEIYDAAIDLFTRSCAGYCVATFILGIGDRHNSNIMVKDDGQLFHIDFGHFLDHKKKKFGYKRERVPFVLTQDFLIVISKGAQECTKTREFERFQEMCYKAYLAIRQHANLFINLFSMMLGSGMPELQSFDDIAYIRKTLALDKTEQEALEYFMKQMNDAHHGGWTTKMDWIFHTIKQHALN
Sequence of Phosphatidylinositol 4,5-bisphosphate 3-kinase catalytic subunit gamma isoform (P48736 whole entry, the tested form may be a part, canonical isoform): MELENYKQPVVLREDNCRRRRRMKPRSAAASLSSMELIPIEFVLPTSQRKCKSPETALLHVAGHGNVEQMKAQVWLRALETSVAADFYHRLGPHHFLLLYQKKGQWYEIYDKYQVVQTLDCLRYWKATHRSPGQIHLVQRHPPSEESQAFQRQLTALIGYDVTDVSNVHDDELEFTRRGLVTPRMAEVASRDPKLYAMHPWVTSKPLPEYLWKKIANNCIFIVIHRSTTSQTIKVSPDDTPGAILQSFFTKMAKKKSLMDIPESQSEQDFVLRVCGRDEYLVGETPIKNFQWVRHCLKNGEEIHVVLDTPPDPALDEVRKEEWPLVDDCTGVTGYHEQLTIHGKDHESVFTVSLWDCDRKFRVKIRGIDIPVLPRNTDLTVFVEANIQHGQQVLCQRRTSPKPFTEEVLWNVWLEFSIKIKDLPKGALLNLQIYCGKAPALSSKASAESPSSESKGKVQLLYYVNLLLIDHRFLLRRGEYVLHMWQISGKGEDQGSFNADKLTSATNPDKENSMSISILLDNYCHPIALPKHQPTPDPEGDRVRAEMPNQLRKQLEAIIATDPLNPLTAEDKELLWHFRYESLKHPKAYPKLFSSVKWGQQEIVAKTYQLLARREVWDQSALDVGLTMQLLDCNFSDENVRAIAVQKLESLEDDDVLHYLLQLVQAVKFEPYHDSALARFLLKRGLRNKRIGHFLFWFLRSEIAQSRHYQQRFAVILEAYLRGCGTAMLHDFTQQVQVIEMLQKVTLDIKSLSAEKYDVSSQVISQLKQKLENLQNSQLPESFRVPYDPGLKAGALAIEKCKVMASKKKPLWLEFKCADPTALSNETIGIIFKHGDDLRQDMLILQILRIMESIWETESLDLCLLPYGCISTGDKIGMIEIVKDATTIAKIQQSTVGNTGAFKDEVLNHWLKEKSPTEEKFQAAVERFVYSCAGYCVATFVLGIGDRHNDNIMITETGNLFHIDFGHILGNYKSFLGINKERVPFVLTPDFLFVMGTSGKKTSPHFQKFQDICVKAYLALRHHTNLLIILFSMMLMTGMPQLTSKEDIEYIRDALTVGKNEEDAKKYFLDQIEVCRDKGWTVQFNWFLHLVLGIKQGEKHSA

pIC50 (PC-3) | pIC50 (Caco-2) | pIC50 [1] | pIC50 (LoVo) | pIC50 [2] | pIC50 [3] | Ratio IC50 [4] | Ratio IC50 [5] | SMILES | inhibition (MDA-MB-361)
5.89 | 5.29 | 6.16 | 5.98 |  |  |  |  | OCc1cccc(-c2nc(N3CCOCC3)c3ncn(C4CCN(Cc5ccccc5)CC4)c3n2)c1 | Active
 |  |  |  | 5.08 | 5.54 |  |  | N#Cc1cccc(-c2nc(N3CCOCC3)c3nc[nH]c3n2)c1 | 
 |  | 5.62 |  |  | 6.63 |  |  | Oc1cccc(-c2nc(N3CCOCC3)c3nc[nH]c3n2)c1 | 
 |  |  |  | 5.00 | 5.17 |  |  | NC(=O)c1ccc(-c2nc(N3CCOCC3)c3nc[nH]c3n2)cc1 | 
5.13 | 5.19 |  | 5.45 | 5.62 | 6.70 |  |  | Oc1cccc(-c2nc(N3CCOCC3)c3ncn(CC4CCN(Cc5ccccc5)CC4)c3n2)c1 | 
 |  |  |  | 5.10 | 5.41 |  |  | CS(=O)(=O)c1cccc(-c2nc(N3CCOCC3)c3nc[nH]c3n2)c1 | 
 |  |  |  | 5.12 | 5.46 |  |  | c1nc2c(N3CCOCC3)nc(-c3ccc4c(c3)OCCO4)nc2[nH]1 | 
5.03 | 5.24 |  | 5.51 | 5.78 | 6.61 |  |  | OCc1cccc(-c2nc(N3CCOCC3)c3ncn(CC4CCN(Cc5ccccc5)CC4)c3n2)c1 | 
6.04 | 5.25 |  | 5.80 | 6.00 |  |  |  | Oc1cccc(-c2nc(N3CCOCC3)c3cnn(C4CCNCC4)c3n2)c1 | 
6.46 | 5.87 | 7.05 | 6.29 | 6.01 | 7.60 |  |  | OCc1cccc(-c2nc(N3CCOCC3)c3cnn(C4CCN(Cc5ccccc5)CC4)c3n2)c1 | 
 |  |  |  | 5.10 | 5.54 |  |  | OCc1ccc(-c2nc(N3CCOCC3)c3nc[nH]c3n2)cc1 | 
 |  | 6.82 |  | 5.13 | 5.63 |  |  | c1cc2ccc(-c3nc(N4CCOCC4)c4nc[nH]c4n3)cc2[nH]1 | 
5.82 | 5.39 | 6.06 | 5.69 | 6.88 | 7.19 |  |  | Oc1cccc(-c2nc(N3CCOCC3)c3ncn(C4CCNCC4)c3n2)c1 | 
 |  |  |  | 5.10 | 5.36 |  |  | CS(=O)(=O)Nc1cccc(-c2nc(N3CCOCC3)c3nc[nH]c3n2)c1 | 
5.63 | 5.35 |  | 5.73 |  | 7.24 | 11 | > 100 | OCc1cccc(-c2nc(N3CCOCC3)c3ncn(C4CCNCC4)c3n2)c1 | 
6.03 | 5.22 | 7.08 | 5.79 | 5.63 |  |  |  | Oc1cccc(-c2nc(N3CCOCC3)c3cnn(C4CCN(Cc5ccccc5)CC4)c3n2)c1 | 
 |  |  |  | 5.10 | 5.62 |  |  | c1nc2c(N3CCOCC3)nc(-c3ccsc3)nc2[nH]1 | 
 |  |  |  | 4.99 | 5.42 |  |  | Oc1cccc(-c2nc(N3CCCCC3)c3nc[nH]c3n2)c1 | 
 |  |  |  | 4.96 | 5.42 |  |  | c1nc2c(N3CCOCC3)nc(-c3ccoc3)nc2[nH]1 | 
< 5.00 | < 5.00 |  | < 5.00 | 5.17 | 6.19 |  |  | c1csc(-c2nc(N3CCOCC3)c3nc[nH]c3n2)c1 | 
 |  |  |  | 5.07 | 5.60 |  |  | Oc1ccc(-c2nc(N3CCOCC3)c3nc[nH]c3n2)cc1 | 
5.95 | < 5.00 |  | 5.71 | 4.97 | 7.10 |  |  | Oc1cccc(-c2nc(N3CCOCC3)c3ncn(C4CCN(Cc5ccccc5)CC4)c3n2)c1 | 
< 5.00 | < 5.00 |  | 5.14 | 5.29 | 6.18 |  |  | Oc1ccccc1-c1nc(N2CCOCC2)c2nc[nH]c2n1 | 
 |  |  |  | 5.16 | 5.92 |  |  | c1nc2c(N3CCOCC3)nc(-c3ccc4c(c3)OCO4)nc2[nH]1 | 
 |  |  |  | 5.23 | 5.75 |  |  | CS(=O)(=O)c1ccc(-c2nc(N3CCOCC3)c3nc[nH]c3n2)cc1 | 
